Screening results: PubChem, Johns Hopkins Ion Channel Center
MrgX1 PAM – positive allosteric modulators of MrgX1, primary screen, HEK293 cells, Fluo-4 calcium flux; Mas-related G-protein coupled receptor member X1 (Homo sapiens), Q96LB2; FDSS; stronger effect = higher value; AID 588675, 2011; 0.63% of 310,000 active; B-score at 10 µM;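 active = plate-corrected calcium response at least 3 library SD above typical, normal starting fluorescence, not activating the receptor alone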;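 also: compound read alongside a low EC10 to EC30 dose of BAM8-22 agonist; peak minus trough fluorescence over baseline measured at the second addition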
Target sequence (Q96LB2 whole entry, looked up): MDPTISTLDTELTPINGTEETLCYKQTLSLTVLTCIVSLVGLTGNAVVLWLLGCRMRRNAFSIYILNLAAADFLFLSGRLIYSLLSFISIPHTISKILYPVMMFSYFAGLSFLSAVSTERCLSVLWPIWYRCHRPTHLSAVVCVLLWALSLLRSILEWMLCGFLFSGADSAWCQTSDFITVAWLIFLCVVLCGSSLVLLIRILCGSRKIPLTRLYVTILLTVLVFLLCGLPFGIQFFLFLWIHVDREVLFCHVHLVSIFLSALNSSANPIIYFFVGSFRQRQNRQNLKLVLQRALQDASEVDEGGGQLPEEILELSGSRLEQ
MrgX1 antagonist – antagonists of human MrgX1 receptor, primary screen, HEK293 cells, Fluo-4 calcium flux | BAM8-22 antagonism; stronger effect = lower value | Mas-related G-protein coupled receptor member X1 (Homo sapiens), Q96LB2 | B-score at 10 µM | 1.3% of 310,000 active;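 active = calcium-response B-score plate-corrected more than 3 library SD below zero, starting fluorescence within 5 deviations, no agonist response on first addition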;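 also: peak minus trough fluorescence over baseline after final BAM8-22 challenge near maximal dose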
MrgX1 ag – agonists of human MrgX1 receptor, primary screen, HEK293 cells, Fluo-4 calcium flux; 0.44% of 310,000 active; B-score at 10 µM; Mas-related G-protein coupled receptor member X1 (Homo sapiens), Q96LB2; Fluo-4 calcium fluorescence, agonist mode; stronger effect = higher value;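 active = calcium response B-score plate-corrected fluorescence ratio at least 3 library SD, with starting fluorescence B-score inside 5 SD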
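Assay system: MrgX1-expressing HEK293 cells / Amount: fifteen thousand cells per well / Doses: test compound in the initial addition of three / Timing: cells plated overnight, dye loaded 0.5 h 37 °C, 0.5 h room temperature / Technique: kinetic calcium dye fluorescence, Fluo-4 NW / Control set: positive and negative controls per plate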
RGS4 act – RGS4 potentiators or activators, primary screen, cell-based, HEK293 M3R inducible RGS4, calcium flux | carbachol calcium flux Fluo4; stronger effect = lower value | B-score at 10 µM | 0.92% of 310,000 active | AID 463111, 2010;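 active = B-score of the integrated calcium signal more than 4 SD below the library mean, with starting fluorescence not abnormally high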;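 also: negative B-score means reduced calcium response which marks RGS4 activation or potentiation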
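System: HEK293 FlpIn-TREx cells, stable M3R, doxycycline-inducible RGS4. Timing: overnight RGS4 induction, 30 min dye load 37 °C, 20 min compound RT. Also added: carbachol, ECmax concentration. Measured by: Fluo4 fluorescence kinetic imaging of calcium. Evaluation: integrated calcium ratio converted to B score.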
RGS4 block – RGS4 inhibitors, primary screen, cell-based, HEK293 M3R inducible RGS4, calcium flux; Regulator of G-protein signaling 4 (Homo sapiens), P49798; Fluo-4 calcium flux; stronger effect = higher value; triggered by carbachol at its EC20; B-score at 10 µM; 0.45% of 310,000 active; AID 463165, 2010;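 active = B-score, a plate-corrected calcium signal, over three deviations above library mean, with baseline fluorescence within five deviations of library mean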;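 also: RGS4 expression induced by doxycycline in cells with stable M3 receptor; B-score is computed from the integrated fluorescence ratio over baseline after carbachol; higher B-score means a larger calcium signal and so more RGS4 inhibition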
Target sequence (P49798 whole entry, looked up): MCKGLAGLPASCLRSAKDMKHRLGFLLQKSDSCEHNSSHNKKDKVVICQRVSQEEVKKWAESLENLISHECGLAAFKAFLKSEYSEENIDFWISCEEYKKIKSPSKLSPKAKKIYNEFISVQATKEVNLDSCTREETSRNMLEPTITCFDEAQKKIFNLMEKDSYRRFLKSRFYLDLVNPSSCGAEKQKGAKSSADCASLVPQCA
Of the large screens only hits and unclear results are named; the others gave an inactive call. Only some compounds are listed: those with a hit (about 3.5% of all), similar ones and a draw of the others.

C#CCOCCOCCOCCNc1nc(N2CCN(C(=O)CCCCCCCCCCNC(=O)[C@H](CCCCN)n3cc(C[C@@H](C)CC)nn3)CC2)nc(N2CCN(C(=O)CCCCCCCCCCNC(=O)[C@H](CCCCN)n3cc(C[C@@H](C)CC)nn3)CC2)n1	MrgX1 ag 89 (no result: RGS4 act, RGS4 block)
CC(=O)Nc1ccc(NC(=O)C(C)OC(=O)CCCOc2ccc(Cl)cc2C)cc1 (configuration not stated)	MrgX1 antagonist -7.8
NC(=NCCCCCCN=C(N)/N=C(\N)Nc1ccc(Cl)cc1)/N=C(\N)Nc1ccc(Cl)cc1	MrgX1 antagonist -5.7
CCOc1ccc(-c2noc(CCC(=O)NCC3CCCO3)n2)cc1OC (configuration not stated)	none
C=CCOc1cccc(C(=O)/C=C2/C(=O)Nc3ccccc32)c1	RGS4 block 5.8
Cc1cc(C)c(S(=O)(=O)/N=C2/C=C(Sc3ncn[nH]3)C(=O)c3ccccc32)cc1C	MrgX1 PAM 6.8 (no result: RGS4 act, RGS4 block)
CCCN(c1ccccc1F)S(=O)(=O)c1cc(-c2cc(C)no2)ccc1OC	none
C[C@]12CC(O)C3C(CCC4=CC(=O)CC[C@@]43C)C1CCC2c1csc(-c2ccccc2)n1 (some centres not stated)	RGS4 act -9.61
CCC(C)(C)n1nnnc1C(c1ccccc1F)N1CCN(C(=O)c2ccco2)CC1 (configuration not stated)	none
CCN1CCc2nc3sc(C(=O)N4CCc5ccccc5C4)c(N)c3cc2C1	none
COCCCNC(=O)c1ccc2c(c1)nc(C)n2-c1cccc(C)c1	none
CCCCNc1c(-c2ccc(SC3CCCCC3)cc2)nc2ccccn12	none
Cc1ccc(CNc2ccccc2C(=O)O)s1	none
COC(=O)c1ccccc1S(=O)(=O)N1CCC(C(=O)N(C)CCOc2ccccc2)CC1	none
COc1ccc(C(C)NC(=O)c2ccc([N+](=O)[O-])cc2)cc1OC (configuration not stated)	MrgX1 antagonist -5.5
On1c2c(c3c4nonc4ccc31)CCCC2	MrgX1 ag 26.7
Cn1c(N)c(C(=O)COC(=O)c2ccc([N+](=O)[O-])o2)c(=O)n(C)c1=O	none
FC(F)(F)c1cccc(CN2CCC(c3cc(-c4cccs4)n[nH]3)CC2)c1	none
CCOc1ccc(NC(=O)CSc2nnc(-c3ccncc3)n2CC2CCCO2)cc1 (configuration not stated)	MrgX1 antagonist -6.67
O=c1[nH]c(C2CCN(S(=O)(=O)/C=C/c3ccccc3)CC2)nc2c1nnn2Cc1ccccc1	none
C#CCOCCOCCOCCNc1nc(N2CCN(C(=O)CCCCCCCCCCNC(=O)[C@@H](CCSC)n3cc(CCO)nn3)CC2)nc(N2CCN(C(=O)CCCCCCCCCCNC(=O)[C@H]([C@@H](C)CC)n3cc(CCCCCN)nn3)CC2)n1	MrgX1 PAM 15 (no result: RGS4 act, RGS4 block)
Cc1ccccc1NC1=NCC(c2ccc([N+](=O)[O-])cc2)S1 (configuration not stated)	MrgX1 antagonist -5.66
CCN1C(=O)/C(=C\N(C)C)S/C1=N\S(=O)(=O)c1ccccc1	MrgX1 PAM 10.4
CC1=C(C#N)c2nc(N)c(C#N)c(C)c2/C1=C\c1ccc(C)cc1	MrgX1 antagonist -5.9
CCCCCCN1C=CC(=C/C=C(\C#N)C(=O)OCC)C=C1	MrgX1 ag 64.2
N#Cc1c(N)nc(SCC(=O)NC2CCCCC2)c(C#N)c1-c1ccc(Cl)cc1	none
CC(=O)Nc1ccc(NC(=O)CCC(=O)OCC(=O)c2ccc(C)c([N+](=O)[O-])c2)cc1	MrgX1 antagonist -5.64
CSCC[C@H](NC(=O)c1ccc2ccccc2c1)C(=O)N1CCC2(CC1)NCCc1[nH]cnc12	RGS4 act -7.61
CCn1c(C)nc2cc(C(=O)NNC(=O)Nc3cccc(Cl)c3)ccc21	MrgX1 antagonist -6.31
Cc1cc(Cl)ccc1Oc1ncnc2oc(-c3ccccc3)cc12	MrgX1 PAM 12
COc1ccc2oc(=O)c(C(=O)C[n+]3cccc(C)c3)cc2c1	RGS4 act -10.4
O=C(CN1CCCCCC1)N1c2ccccc2C=Cc2ccccc21	RGS4 act -7.6
CCOC(=O)C1CCCN(C(=O)CS(=O)(=O)Cc2ccccc2)C1 (configuration not stated)	none
COc1ccc(NC(=O)c2ccc(-c3ccc([N+](=O)[O-])cc3)o2)cc1OC	MrgX1 antagonist -5.3
CC(NC(=O)COc1cccnc1[N+](=O)[O-])c1ccc(Cl)cc1 (configuration not stated)	RGS4 act -8.1
Cc1ccc(C(=O)C2=C(O)C(=O)N(Cc3ccco3)C2c2cccc(Br)c2)o1 (configuration not stated)	none
C#CCOCCOCCOCCNc1nc(N2CCN(C(=O)CCCCCCCCCCNC(=O)[C@H]([C@@H](C)CC)n3cc(CCCCN=C(N)N)nn3)CC2)nc(N2CCN(C(=O)CCCCCCCCCCNC(=O)[C@H](CO)n3cc(CCCCCN)nn3)CC2)n1	MrgX1 ag 151 (no result: RGS4 act, RGS4 block)
Oc1ccc(Cl)cc1CNCC1CCCCC1	none (no result: RGS4 act, RGS4 block)
CCOC(=O)c1c(C)[nH]c(C(=O)/C(C#N)=C/c2ccc(OCC)cc2)c1C	RGS4 act -7.6
NNC(=O)c1ccc(CSc2cccc3cccnc23)cc1	MrgX1 antagonist -4.58
CC1=C(C(=O)OCc2ccccc2)C(c2ccccc2OS(=O)(=O)c2ccc(C)cc2)NC(=O)N1CCCC(=O)O (configuration not stated)	none
Cc1cccc(C(=O)NCCC(=O)Nc2ccc(F)c([N+](=O)[O-])c2)c1	none
Cc1cc(N=Cc2c(O)ccc3ccccc23)no1	none
Cc1nc2ccc(Cl)cc2c(-c2ccccc2Cl)c1CC(=O)O	none
CS(=O)(=O)N(CC(=O)N1CCc2ccccc2C1)c1ccc(Cl)cc1F	none
Cc1nnc(SCc2cc([N+](=O)[O-])cc3c2OCOC3)[nH]c1=O	none
NC(=O)N1c2ccccc2C=Cc2ccccc21	none
CC(=O)Nc1ccc(-n2c(=O)c3ccccc3c3ccccc3c2=O)cc1	none
COc1ccc(-n2ncc3c2CC(C)(C)CC3NC(=O)CCN2CCCCC2=O)cc1 (configuration not stated)	none
CC(=O)NC(CC(=O)N1CCCC1)c1ccccc1 (configuration not stated)	MrgX1 antagonist -5.3
O=S(=O)(c1cnccc1N1CCN(CCO)CC1)N1CCCCC1	none
Cc1ccc(S(=O)(=O)N[C@H](C(=O)Oc2ccc3c(C(F)(F)F)cc(=O)oc3c2)c2ccccc2)cc1	MrgX1 ag 29
COC(=O)c1sc(NC(=O)CCCn2nc([N+](=O)[O-])cc2C)c(C(=O)OC)c1C	MrgX1 antagonist -6.1
COc1ccc([N+](=O)[O-])cc1NC(=S)NC(C)=O	none
O=C(NC(=S)N1CCCCC1)c1csc([N+](=O)[O-])c1	none
CC(=O)N(c1nc(/C=C\C(=O)O)cs1)c1ccccc1F	MrgX1 ag 32
CCOCCCNc1nc2c(C)cccn2c(=O)c1/C=C1\SC(=S)N(C(C)CC)C1=O (configuration not stated)	MrgX1 antagonist -15
CCOC(=O)CSc1nc(-c2ccccc2)nc2c1oc1ccccc12	RGS4 act -7.3
COc1cc(/C=C2/C(=O)NN(c3ccc(Cl)cc3)C2=O)cc(Br)c1O	MrgX1 ag 32.7
